From publication PMC6044872 (ACS Omega, 2017) come the findings set out here.

Assay [1] relates to MUC1 glycopeptides PDT*R-Tn-20-, 40-, 60-, 100-mer and PDT*R-STn-20-, 40-, 60-, 100-mer. The assay is classed as binding. Conditions: ELISA signals with 20-, 60- and 100-mer glycopeptides. The essentials: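 Streptavidin (10 μg/mL in 50 mM Tris–HCl, pH 7.5) coated overnight at 4 °C; blocked 2 h at RT. Biotinylated Tn- or STn-glycopeptides (20-, 40-, 60-, 100-mer) captured overnight at 4 °C. Antibody overnight at 4 °C, HRP-anti-mouse IgG 2 h at RT. TMB 30 min, H2SO4 stop, A450. Antibody concentration set separately for each antibody.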
On the technique in general: ELISA stands for enzyme-linked immunosorbent assay.

Assay [2] relates to T-47D breast cancer cells. Description: Flow cytometry binding to T-47D. The assay is classed as cell-based, human. Summed up: (§1)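 Cells were grown 48 h, trypsinized and washed in PBS with 10% FBS. 1.0 × 10^6 cells in 200 μL antibody solution, 2 h on ice. FITC-labelled anti-mouse IgG 1 h on ice, then three washes and resuspension in PBS/10% FBS. Analysed by flow cytometry; histograms overlaid on isotype control antibody.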

In assay [3] the test system is 184A1 mammary epithelial cells. Put plainly: Flow cytometry binding to 184A1. The assay is classed as cell-based, human. The essentials:
as §1

In assay [4] the test system is H292 mucoepidermoid carcinoma cells. Description: Flow cytometry binding to H292. The assay is classed as cell-based, human. Summed up:
as §1
(In general: Flow cytometry measures light scatter and fluorescence of single cells or particles in a stream.)

Assay [5] concerns Calu-3 lung adenocarcinoma cells. Put plainly: Flow cytometry binding to Calu-3. The assay is classed as cell-based, human. The essentials: as §1
Assay [6] deals with A549 lung adenocarcinoma epithelial cells. Description: Flow cytometry binding to A549. The assay is classed as cell-based, human. Summed up: as §1

B1: PankoMab: anti-MUC1 antibody (Glycotope, Germany), established using desialylated MUC1 as the immunogen (antibody, chains of the INN, looked up, V domains shown)
VH: EVQLVESGGGLVQPGGSMRLSCVASGFPFSNYWMNWVRQAPGKGLEWVGEIRLKSNNYTTHYAESVKGRFTISRDDSKNSLYLQMNSLKTEDTAVYYCTRHYYFDYWGQGTLVTVSS
VL: DIVMTQSPLSNPVTPGEPASISCRSSKSLLHSNGITYFFWYLQKPGQSPQLLIYQMSNLASGVPDRFSGSGSGTDFTLRISRVEAEDVGVYYCAQNLELPPTFGQGTKVEIK
Turning to B1, in assay [1], the “Tandem-repeat dependence of binding” value was “tandem-repeat-dependent manner”. In addition, in assay [2], the “Binding to T-47D (in words)” value is “bound only to T-47D”. The “Binding to 184A1 (in words)” value in assay [3] is “hardly bound”. Further, the “Binding to H292 (in words)” value in assay [4] is “hardly bound”. In assay [5], the “Binding to Calu-3 (in words)” value was “hardly bound”. In assay [6], the “Binding to A549 (in words)” value is given as “hardly bound”.
